Laboratory results reported in ChEMBL document CHEMBL1268974, “Synthesis and antitumour activity of glycyrrhetinic acid derivatives” (Bioorg Med Chem, 2010).
Calls of active or inactive are those of the source. The rule behind the calls is not given here.

Columns and labels:
A549 [1] = experiment: Induction of apoptosis in human A549 cells at IC90 concentration after 24 to 48 hrs using acridine orange/ethidium bromide dye by fluorescence microscopic analysis; type: functional, cell-based
Summary of the method: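 About 500,000 cells were seeded in flasks and grown for 24 h, then the medium was replaced with compound-containing medium. After 24–48 h, floating cells in the supernatant were pelleted, washed and resuspended in PBS, mixed with acridine orange/ethidium bromide and examined by fluorescence microscopy. Green nuclear fluorescence was scored as apoptotic and red nuclei as necrotic.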

A2780 (Homo sapiens) = experiment: Induction of apoptosis in human A2780 cells assessed as DNA ladder formation at IC90 concentration after 24 hrs by agarose gel electrophoresis
[2] = Cytotoxicity against human 518A2 cells after 96 hrs by SRB assay; type: functional, cell-based; settings: 518A2, 96 h
8505C = experiment: Cytotoxicity against human 8505C cells after 96 hrs by SRB assay; type: functional, cell-based; settings: Homo sapiens, 8505C, 96 h
[3] = Cytotoxicity against human A253 cells after 96 hrs by SRB assay; type: functional, cell-based; settings: Homo sapiens, A253, 96 h
A2780 = experiment: Cytotoxicity against human A2780 cells after 96 hrs by SRB assay; type: functional, cell-based; settings: Homo sapiens, A2780, 96 h
A-431 = experiment: Cytotoxicity against human A431 cells after 96 hrs by SRB assay; type: functional, cell-based; settings: A-431, 96 h
A549 [4] = experiment: Cytotoxicity against human A549 cells after 96 hrs by SRB assay; type: functional, cell-based; settings: Homo sapiens, A549, 96 h
DLD-1 = experiment: Cytotoxicity against human DLD1 cells after 96 hrs by SRB assay; type: functional, cell-based; settings: Homo sapiens, DLD-1, 96 h
FaDu = experiment: Cytotoxicity against human FADU cells after 96 hrs by SRB assay; type: functional, cell-based
HCT-116 = experiment: Cytotoxicity against human HCT116 cells after 96 hrs by SRB assay; type: functional, cell-based; settings: HCT-116, 96 h
HCT-8 = experiment: Cytotoxicity against human HCT8 cells after 96 hrs by SRB assay; type: functional, cell-based; settings: HCT-8, 96 h
HT-29 = experiment: Cytotoxicity against human HT-29 cells after 96 hrs by SRB assay; type: functional, cell-based; settings: HT-29, 96 h
[5] = Cytotoxicity against human Lipo cells after 96 hrs by SRB assay; type: functional, cell-based; settings: Homo sapiens, Lipo, 96 h
MCF7 = experiment: Cytotoxicity against human MCF7 cells after 96 hrs by SRB assay; type: functional, cell-based; settings: Homo sapiens, MCF7, 96 h
SW-1736 = experiment: Cytotoxicity against human SW1736 cells after 96 hrs by SRB assay; type: functional, cell-based; settings: Homo sapiens, SW-1736, 96 h
SW480 = experiment: Cytotoxicity against human SW480 cells after 96 hrs by SRB assay; type: functional, cell-based; settings: SW480, 96 h
[6] = Cytotoxicity against mouse NIH/3T3 cells after 96 hrs by SRB assay; type: cell-based; settings: NIH3T3, 96 h

With COC(=O)[C@@]1(C)CC[C@]2(C)CC[C@]3(C)C(=CC(=O)[C@@H]4[C@@]5(C)CC[C@H](OC(=O)CCN)C(C)(C)[C@@H]5CC[C@]43C)[C@@H]2C1 the Activity (A549 [1]) was “Active” and the Activity (A2780 (Homo sapiens)) was “Active”.
In the case of CC(C)OC(=O)[C@@]1(C)CC[C@]2(C)CC[C@]3(C)C(=CC(=O)[C@@H]4[C@@]5(C)CC[C@H](O)C(C)(C)[C@@H]5CC[C@]43C)[C@@H]2C1, the IC50 [2] is reported as 18.2 µM, the IC50 (8505C) is reported as 14.2 µM and the IC50 [3] is reported as 15.8 µM. It also gave an IC50 (A2780) of 24.9 µM, an IC50 (A-431) of 32 µM and an IC50 (A549 [4]) of 14.4 µM. The IC50 (DLD-1) was 27.6 µM, the IC50 (FaDu) was 14.4 µM and the IC50 (HCT-116) was 26.4 µM. It also gave an IC50 (HCT-8) of 24.1 µM, an IC50 (HT-29) of 16 µM and an IC50 [5] of 15.9 µM. The IC50 (MCF7) was 16 µM, the IC50 (SW-1736) was 12.8 µM and the IC50 (SW480) was 15.3 µM. For the same compound, the IC50 [6] was 32.4 µM.
For CC1(C)[C@@H](O)CC[C@]2(C)[C@H]3C(=O)C=C4[C@@H]5C[C@@](C)(C(=O)OCc6ccccc6)CC[C@]5(C)CC[C@@]4(C)[C@]3(C)CC[C@@H]12, the IC50 [2] was 18.2 µM, the IC50 (8505C) was 8.1 µM and the IC50 [3] was 10.7 µM. The IC50 (A2780) was 20.3 µM, the IC50 (A-431) was 23.6 µM and the IC50 (A549 [4]) was 6.15 µM. The IC50 (DLD-1) was 22.7 µM, the IC50 (FaDu) was 5.48 µM and the IC50 (HCT-116) was 20.6 µM. The IC50 (HCT-8) was 25.2 µM, the IC50 (HT-29) was 11.5 µM and the IC50 [5] was 11.5 µM. It also gave an IC50 (MCF7) of 13.5 µM, an IC50 (SW-1736) of 2.74 µM and an IC50 (SW480) of 6.17 µM. It also gave an IC50 [6] of 21 µM.
Compound CC(C)OC(=O)[C@@]1(C)CC[C@]2(C)CC[C@]3(C)C(=CC(=O)[C@@H]4[C@@]5(C)CC[C@H](OC(=O)[C@@H](C)N)C(C)(C)[C@@H]5CC[C@]43C)[C@@H]2C1 has an IC50 [2] of 5.48 µM, an IC50 (8505C) of 3.51 µM and an IC50 [3] of 3.5 µM. It also gave an IC50 (A2780) of 1.7 µM, an IC50 (A-431) of 3.11 µM and an IC50 (A549 [4]) of 3.17 µM. For the same compound, the IC50 (DLD-1) was 5.67 µM, the IC50 (FaDu) was 5.48 µM and the IC50 (HCT-116) was 4.82 µM. The IC50 (HCT-8) was 3.32 µM, the IC50 (HT-29) was 3.47 µM and the IC50 [5] was 4.73 µM. It also gave an IC50 (MCF7) of 3.52 µM, an IC50 (SW-1736) of 3.46 µM and an IC50 (SW480) of 3.47 µM. The Activity (A549 [1]) was “Active”.
For CC1(C)[C@@H](O)CC[C@]2(C)[C@H]3C(=O)C=C4[C@@H]5C[C@@](C)(C(=O)O)CC[C@]5(C)CC[C@@]4(C)[C@]3(C)CC[C@@H]12 [ENOXOLONE], the IC50 [2] was 83.9 µM, the IC50 (8505C) was 86.5 µM and the IC50 [3] was 80.8 µM. The IC50 (A2780) was 74.6 µM, the IC50 (A-431) was 79.6 µM and the IC50 (A549 [4]) was 82.8 µM. The IC50 (DLD-1) was 81.2 µM, the IC50 (FaDu) was 84.5 µM and the IC50 (HCT-116) was 78.8 µM. It also gave an IC50 (HCT-8) of 78.9 µM, an IC50 (HT-29) of 80.1 µM and an IC50 [5] of 81.4 µM. For the same compound, the IC50 (MCF7) was 84.7 µM, the IC50 (SW-1736) was 76.9 µM and the IC50 (SW480) was 86.8 µM. For the same compound, the IC50 [6] was 18.5 µM and the Activity (A549 [1]) was “Active”.
COC(=O)[C@@]1(C)CC[C@]2(C)CC[C@]3(C)C(=CC(=O)[C@@H]4[C@@]5(C)CC[C@H](O)C(C)(C)[C@@H]5CC[C@]43C)[C@@H]2C1 gave an IC50 [2] of 27.5 µM, an IC50 (8505C) of 26.1 µM and an IC50 [3] of 19.4 µM. It also gave an IC50 (A2780) of 25.5 µM, an IC50 (A-431) of 25.3 µM and an IC50 (A549 [4]) of 23.5 µM. For the same compound, the IC50 (DLD-1) was 26.1 µM, the IC50 (FaDu) was 23.4 µM and the IC50 (HCT-116) was 22.1 µM. For the same compound, the IC50 (HCT-8) was 24.4 µM, the IC50 (HT-29) was 27.5 µM and the IC50 [5] was 20.5 µM. It also gave an IC50 (MCF7) of 22.1 µM, an IC50 (SW-1736) of 34.9 µM and an IC50 (SW480) of 16.1 µM. For the same compound, the IC50 [6] was 22.8 µM.
With CCOC(=O)[C@@]1(C)CC[C@]2(C)CC[C@]3(C)C(=CC(=O)[C@@H]4[C@@]5(C)CC[C@H](O)C(C)(C)[C@@H]5CC[C@]43C)[C@@H]2C1 the IC50 [2] was 25.2 µM, the IC50 (8505C) was 24.6 µM and the IC50 [3] was 25 µM. For the same compound, the IC50 (A2780) was 27 µM, the IC50 (A-431) was 23.4 µM and the IC50 (A549 [4]) was 22.7 µM. The IC50 (DLD-1) was 28.1 µM, the IC50 (FaDu) was 23.8 µM and the IC50 (HCT-116) was 21.6 µM. It also gave an IC50 (HCT-8) of 43.4 µM, an IC50 (HT-29) of 22.1 µM and an IC50 [5] of 27.7 µM. The IC50 (MCF7) was 18.6 µM, the IC50 (SW-1736) was 13.4 µM and the IC50 (SW480) was 19.1 µM. It also gave an IC50 [6] of 23.7 µM.
